Where two headings read alike, the source gives them in different places.
How the values were obtained:
Male Sprague Dawley rats = assay: Intracranial self-stimulation; format: in vivo, rat; conditions: i.p., measured for 1 hr; for Effect on ICSS thresholds: butorphan 0.25-4.0 mg/kg, 8 1.0-30.0 mg/kg
Summary of the method: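 Rats carried monopolar electrodes in the medial forebrain bundle (lateral hypothalamus). They were trained on FR1 at 141 Hz (500 ms trains) by the rate-frequency method until thresholds were stable (±10%, 4 days); N=6 per cohort. Baseline was the mean of the last two of three 15-min functions. Ascending i.p. doses were given in 20% DMSO/water or 0.9% saline, then four 15-min trials. Output was percent of baseline, by two-way repeated-measures ANOVA with Tukey.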

[1] = system: morphine dependent monkeys; conditions: more potent (in contrast to cyclorphan); cited from earlier work
rats = conditions: ref 10b; cited from earlier work
human KOR [2] = molecular target: T1, human KOR (Homo sapiens, UniProt P41145); assay: Stimulation/inhibition of [35S]GTPγS binding mediated by the KOR; format: biochemical; conditions: from [35S]GTPγS stimulation and inhibition data
T1 sequence (P41145 whole entry): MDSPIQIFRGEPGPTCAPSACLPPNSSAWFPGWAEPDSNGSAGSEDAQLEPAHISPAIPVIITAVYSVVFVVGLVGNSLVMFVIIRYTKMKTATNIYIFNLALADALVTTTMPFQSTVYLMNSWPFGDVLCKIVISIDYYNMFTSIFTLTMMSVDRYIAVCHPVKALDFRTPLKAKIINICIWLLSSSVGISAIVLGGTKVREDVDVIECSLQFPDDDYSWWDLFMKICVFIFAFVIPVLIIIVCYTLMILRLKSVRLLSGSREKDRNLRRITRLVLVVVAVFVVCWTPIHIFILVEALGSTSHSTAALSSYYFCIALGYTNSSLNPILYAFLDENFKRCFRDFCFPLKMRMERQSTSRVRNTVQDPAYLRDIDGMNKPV
Summary of the method: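 CHO membranes stably expressing human KOR (15 μg protein/tube) were incubated 60 min at 30 °C with 12 concentrations of test compound in 50 mM Tris–HCl, 3 mM MgCl2, 100 mM NaCl, 0.2 mM EGTA, pH 7.4, with 3 μM GDP and […] [35S]GTPγS. Antagonism was tested against 30 nM U50,488. Nonspecific binding used 10 μM GTPγS. After filtration and counting, results were expressed as % stimulation over basal; ≥3 experiments, triplicate.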

human MOR [3] = molecular target: T2, human MOR (Homo sapiens, UniProt P35372); assay: Stimulation/inhibition of [35S]GTPγS binding mediated by the MOR; format: biochemical; conditions: from [35S]GTPγS stimulation and inhibition data
T2 sequence (P35372 whole entry): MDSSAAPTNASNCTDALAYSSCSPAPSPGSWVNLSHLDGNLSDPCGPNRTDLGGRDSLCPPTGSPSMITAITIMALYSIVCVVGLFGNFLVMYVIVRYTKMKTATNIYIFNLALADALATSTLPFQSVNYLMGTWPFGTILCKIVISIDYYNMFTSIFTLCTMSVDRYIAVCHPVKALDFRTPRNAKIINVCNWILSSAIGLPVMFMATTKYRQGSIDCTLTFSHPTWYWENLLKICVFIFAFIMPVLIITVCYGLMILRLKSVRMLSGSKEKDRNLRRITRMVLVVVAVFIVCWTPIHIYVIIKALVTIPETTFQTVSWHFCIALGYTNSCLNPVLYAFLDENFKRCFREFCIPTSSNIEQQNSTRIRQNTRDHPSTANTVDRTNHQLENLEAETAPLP
Summary of the method: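 Membranes from CHO cells stably expressing human MOR (7.5 μg protein/tube) were incubated 60 min at 30 °C with 12 test compound concentrations in 50 mM Tris–HCl, 3 mM MgCl2, 100 mM NaCl, 0.2 mM EGTA, pH 7.4, plus 3 μM GDP and 80 pmol [35S]GTPγS. Antagonist mode used 200 nM DAMGO. Nonspecific binding was defined with 10 μM GTPγS. Filter-bound counts were given as % stimulation over basal; at least three experiments in triplicate.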

human KOR [4] = molecular target: T1, human KOR; conditions: from [35S]GTPγS stimulation and inhibition data; cited from earlier work
human KOR [5] = molecular target: T1, human KOR; conditions: cited from earlier work
rhesus monkeys = conditions: cited from earlier work
mice = conditions: cited from earlier work
human MOR [6] = molecular target: T2, human MOR; conditions: from [35S]GTPγS stimulation and inhibition data; cited from earlier work

## Oc1ccc2c(c1)[C@@]13CCCC[C@H]1[C@@H](C2)N(CC1CCC1)CC3 [Butorphan]
Male Sprague Dawley rats; 4.0 mg/kg
  Effect on maximum rates of responding: significantly decreased rates of responding
Male Sprague Dawley rats
  Effect on ICSS thresholds: no significant effect
[1]
  Potency in suppressing abstinence: 40 times
rats
  Antinociception in the warm-water tail flick test: full antinociception

## COc1ccc2c(c1)[C@]13CCN(CC4CC4)[C@H](C2)[C@@H]1Cc1sc(NC(C)=O)nc1C3 [Compound 10, 6,7-(2-N-Acetyl)aminothiazolo-N-cyclopropylmethyl-3-methoxymorphinan]
Human KOR [2]
  Pharmacological properties at the KOR (agonist/antagonist): full agonists
Human MOR [3]
  Pharmacological properties at the MOR (agonist/antagonist): agonist and antagonist properties

## Nc1nc2c(s1)C[C@H]1[C@H]3Cc4ccc(O)cc4[C@@]1(CCN3CC1CC1)C2 [Compound 8]
Male Sprague Dawley rats
  Effect on ICSS thresholds: no significant effect
Human KOR [4]
  Pharmacological properties at the KOR (agonist/antagonist): both agonist and antagonist properties
Human KOR [5]; read-out: Ki [3H]U69,593 (κ), CHO membranes, human KOR, ± SEM
  Ki: 0.072 ± 0.0039 nM

## CNc1nc2c(s1)C[C@H]1[C@H]3Cc4ccc(OC)cc4[C@@]1(CCN3CC1CC1)C2 [Compound 11, 6,7-(2-N-Methyl)aminothiazolo-N-cyclopropylmethyl-3-methoxymorphinan]
Human KOR [2]
  Pharmacological properties at the KOR (agonist/antagonist): full agonists
Human MOR [3]
  Pharmacological properties at the MOR (agonist/antagonist): agonist and antagonist properties

## Oc1ccc2c(c1)[C@@]13CCCC[C@H]1[C@@H](C2)N(CC1CC1)CC3 [Cyclorphan]
Rhesus monkeys
  Effect on cocaine self-administration: reduced cocaine self-administration
rats
  Antinociception in the warm-water tail flick test: partial effect

## CCNc1nc2cc3c(cc2s1)C[C@@H]1[C@@H]2CCCC[C@]32CCN1CC1CC1 [Compound 1c]
mice
  Effect on morphine sensitization: inhibited morphine sensitization

## COc1ccc2c(c1)[C@]13CCN(CC4CC4)[C@H](C2)[C@@H]1Cc1sc(N)nc1C3 [Compound 7]
Human KOR [4]
  Pharmacological properties at the KOR (agonist/antagonist): full agonists
Human KOR [5]; ratio of Ki values
  Selectivity δ/κ: 7
Human MOR [6]
  Pharmacological properties at the MOR (agonist/antagonist): agonist and antagonist properties

From PMC3880591 (Journal of medicinal chemistry, 2013)
